Holding throughout (assay type): functional
The subject of experiment [1] is Mus musculus. Briefly: Effective dose to produce anticonvulsant activity using maximal electroshock assay (MES) evaluated in mice after oral administration. In outline: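 Mice given oral doses as a suspension in 5% acacia/water. Corneal electroshock (40 mA, 0.1 s, ac). Retest at the time of peak effect with at least four doses, 12 mice per dose. ED50 is for prevention of tonic-extensor convulsions, by Litchfield–Wilcoxon with 95% confidence limits.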
In general terms: Protection in the maximal electroshock model is a classic sign of anticonvulsant action.

The subject of experiment [2] is Mus musculus. Kind of experiment: Effective dose to produce anticonvulsant activity using horizontal screen test (HS) evaluated in mice after oral administration. The method, boiled down:
(§1)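 Fasted male CF1 mice (20–25 g), oral suspension in 5% acacia/water. Each mouse placed on a screen, rod rotated 180°, and return to the top within 1 min scored. Peak time found at 0.5–4 h. Retest at that time with at least four doses, 12 mice per dose. ED50 by Litchfield–Wilcoxon with 95% confidence limits.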

The subject of experiment [3] is Mus musculus. Briefly: Anticonvulsant activity using hexobarbital-induced (100 mg/kg dose was administered intraperitoneally) sleeping time assay evaluated in mice. In outline:
(§2)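 Groups of 10 fasted mice dosed orally with test compound in 5% acacia/water; at the previously determined time of peak effect, hexobarbital given ip, solubilized with stoichiometric NaOH. Duration of loss of righting reflex monitored. Mean ± SEM for 10 animals, compared against vehicle controls.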

Experiment [4] has as its system Mus musculus. Briefly: Time to peak anticonvulsant effect (TPE) evaluated in mice after oral administration. The method, boiled down:
(§3)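 Three groups of mice given a range of oral doses in 5% acacia/water. Challenged by corneal MES (40 mA, 0.1 s, ac) at 0.5, 1, 2, 3 and 4 h posttreatment. Time of peak protection against seizures recorded.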

Experiment [5] relates to Mus musculus. Kind of experiment: Anticonvulsant activity using hexobarbital-induced (100 mg/kg dose was administered intraperitoneally)sleeping time assay evaluated in mice. In outline: as §2
The subject of experiment [6] is Mus musculus. Kind of experiment: Anticonvulsant activity using hexobarbital-induced (100 mg/kg dose was administered intraperitoneally) sleeping time assay evaluated in mice after oral administration. The method, boiled down: as §2
For experiment [7], the system named is Mus musculus. Briefly: Time to peak anticonvulsant effect (TPE) was determined in mice after oral administration. In outline: as §3
Experiment [8] relates to Mus musculus. Kind of experiment: Effective dpse to produce anticonvulsant activity using horizontal screen test (HS) evaluated in mice after oral administration. The method, boiled down:
as §1

What is called ED50 is the dose at which the effect has come halfway, by size or by number of responders. A higher ED50 goes with a need for a large dose. `CC(O)(Cn1ccnc1)c1ccc2c(c1)Cc1ccccc1-2` (centres undefined) returned an ED50 in experiment [1] of 10 mg/kg.
Turning to `c1ccc(OCCn2ccnc2)cc1`, the ED50 was 130 mg/kg in experiment [1] and over 280 mg/kg in experiment [2]. The “Hexobarb ST” value in experiment [3] turned out to be 434.2 min. In addition, the TPE in experiment [4] turned out to be 4 h.
As for `Cl.c1ccc(-c2ccccc2OCCCCn2ccnc2)cc1`, the ED50 is 29.8 mg/kg in experiment [1] and over 200 mg/kg in experiment [2]. Further, in experiment [3], the “Hexobarb ST” value was determined as 124.3 min. This molecule displayed a TPE in experiment [4] of 0.5 h.
Consider `Cl.c1ccc(-c2ccc(OCCn3ccnc3)cc2)cc1`, for which the values for the ED50 in experiment [1] and in experiment [2] were 44 mg/kg and over 400 mg/kg, respectively. Besides, in experiment [5], the “Hexobarb ST” value worked out at 697.5 min. Moreover, the TPE in experiment [4] was determined as 2 h.
For `Cl.c1ccc(-c2cccc(OCCn3ccnc3)c2)cc1`, the ED50 in experiment [1] was 20.5 mg/kg; in experiment [2] it was over 200 mg/kg. In addition, the “Hexobarb ST” value in experiment [3] stood at 334 min. Also, the TPE in experiment [4] is 4 h.
Take `Cl.c1ccc(-c2ccccc2OCCn2ccnc2)cc1`: the ED50 in experiment [1] came to 15.5 mg/kg; in experiment [2], 320 mg/kg. The “Hexobarb ST” value in experiment [6] is on record as 252.1 min. Besides, in experiment [7], the TPE amounted to 1 h.
In the case of `Cl.c1ccc(-c2ccccc2OCCCn2ccnc2)cc1`, the figures for the ED50 in experiment [1] and in experiment [2] were 21.3 mg/kg and over 280 mg/kg, respectively. Besides, in experiment [3], the “Hexobarb ST” value is 126.7 min. This molecule also gave a TPE in experiment [4] of 1 h.
Take `O=C(Cn1ccnc1)c1ccc2ccccc2c1` [NAFIMIDONE]: the median effective dose (ED50) in experiment [1] is 56 mg/kg.
`O=C1NC(=O)C(c2ccccc2)(c2ccccc2)N1` [PHENYTOIN]: the ED50 is 9.4 mg/kg in experiment [1] and 210 mg/kg in experiment [8]. In experiment [4], the TPE amounted to 1 h.
